Compounds with a hit are over-represented: about 2.7% of the library has one in this group of screens.
S100A4 MyoIIA – inhibitors of human S100A4 binding to myosin IIA peptide; P26447; S100A4/TAMRA-MyoIIA peptide fluorescence polarization; inhibition, % at 10.7 µM; 0.14% of 360,000 active;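 active = mean inhibition of at least 70% across replicates, with every replicate also reaching that level; inconclusive = mean inhibition reaches 70% but some replicates fall short; inactive = mean inhibition below 70%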
Target sequence (P26447 whole entry, looked up): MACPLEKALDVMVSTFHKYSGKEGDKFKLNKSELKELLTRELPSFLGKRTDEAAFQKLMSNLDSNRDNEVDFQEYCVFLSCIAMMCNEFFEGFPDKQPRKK
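Material: human S100A4 monomer with TAMRA-labelled myosin IIA peptide; buffer or medium: HEPES pH 7.2 with CaCl2, KCl, NaCl, DTT, Triton; compound dosing: one concentration per compound; schedule: 5 min incubation before reading; benchmarks: neutral control DMSO, positive control TFP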
DENV2 CPE – DENV2-induced cell death inhibition. CPE inhibition, % at 9.99 µM. DENV2-infected cells, cytopathic effect rescue, plate reader. AID 651640. 1.7% of 350,000 active; in the data active = CPE inhibition above about 20%, passing the limit was not always enough; inconclusive = no clear call, values can overlap the other calls; tested in BHK-21 cells;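 also: 0% = median of neutral control wells and 100% = median of positive control wells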
SIRT5 inh – sirtuin-5 (human) deacylase inhibition | Purified SirT5, succinyl-peptide AMC, trypsin-coupled fluorescence | inhibition, % at 15 µM | Q9NXA8 | 1.1% of 330,000 active | AID 652115; in the data active = inhibition above about 15%; inconclusive = no clear call, values can overlap the other calls
Target sequence (Q9NXA8 whole entry, looked up): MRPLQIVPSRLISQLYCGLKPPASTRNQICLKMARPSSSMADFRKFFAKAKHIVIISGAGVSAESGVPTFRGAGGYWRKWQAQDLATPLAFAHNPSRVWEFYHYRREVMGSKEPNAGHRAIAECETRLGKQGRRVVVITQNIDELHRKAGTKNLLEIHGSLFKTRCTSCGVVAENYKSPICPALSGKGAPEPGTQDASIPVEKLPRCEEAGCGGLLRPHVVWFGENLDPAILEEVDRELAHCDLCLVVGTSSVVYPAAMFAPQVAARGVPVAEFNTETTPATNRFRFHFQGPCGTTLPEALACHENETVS
AF4-AF9 inh – blocks AF4 peptide binding to human AF9; inhibition, % at 10 µM; P42568; 0.47% of 350,000 active; AlphaScreen, biotin-AF4 peptide binding to FLAG-AF9;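 active = every replicate reaching a set inhibition limit, whatever the replicate mean, cut at about 25% in these data; inconclusive = mean inhibition reaches that limit but some replicates miss it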;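 also: 0% = plate neutral control median and 100% = total signal loss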
The depositor's hits bear a star; ? = inconclusive; nt = no result given.

SMILES	S100A4 MyoIIA	DENV2 CPE	SIRT5 inh	AF4-AF9 inh
CN(C)C(=O)[C@H]1[C@H](CO)[C@H]2Cn3c(ccc(-c4ccc(F)cc4)c3=O)[C@@H]1N2CCc1ccccc1	19	5	22*	2
O=C(c1ccc(F)cc1)N1CC(=O)N2[C@@H](CO)[C@@H](c3ccc(C#CC4CC4)cc3)[C@@H]2C1	-2	18	3	-2
O=C(Nc1ccc(F)cc1)N1CC(=O)N2[C@H](CO)[C@H](c3ccc(C#CC4CC4)cc3)[C@H]2C1	-10	35*	1	4
COCC(=O)Nc1ccc2c(c1)C(=O)N(C)C[C@@H](OC)[C@@H](C)CN(C(=O)c1ccccn1)[C@@H](C)CO2	4	7	4	2
C[C@H](CO)N1C[C@H](C)[C@H](CN(C)C(=O)C2CCOCC2)Oc2cc(C3=CCCC3)ccc2S1(=O)=O	-3	-12	-2	-3
O=C(c1ccc(F)cc1)N1CC(=O)N2[C@@H](CO)[C@H](c3ccc(C#CC4CC4)cc3)[C@@H]2C1	5	41*	-4	-1
C[C@H](CO)N1C[C@H](C)[C@H](CN(C)Cc2ccc(Oc3ccccc3)cc2)Oc2ccc(N(C)C)cc2CC1=O	11	2	5	27*
CN(C)C(=O)[C@@H]1[C@@H](CO)[C@@H]2Cn3c(ccc(-c4ccc(F)cc4)c3=O)[C@H]1N2CCc1ccccc1	-8	-2	1	2
C[C@H]1CN([C@@H](C)CO)C(=O)Cc2cc(N(C)C)ccc2O[C@@H]1CN(C)Cc1ccccc1	7	-6	-2	1
CCC(=O)N1CC(=O)N2[C@H](CO)[C@H](c3ccc(C#CC4CCCC4)cc3)[C@H]2C1	136*	-3	-1	-3
C/C=C/c1ccc2c(c1)O[C@H](CN(C)S(C)(=O)=O)[C@H](C)CN([C@H](C)CO)S2(=O)=O	32	15	-1	2
CCCNC(=O)N1CC2(CN(CC3CC3)C2)c2c(n(C)c3cc(OC)ccc23)[C@H]1CO	-15	-9	4	8
COCC(=O)N1CC(=O)N2[C@H](CO)[C@H](c3ccc(Br)cc3)[C@@H]2C1	-11	-1	-4	-3
COCC(=O)Nc1ccc2c(c1)C(=O)N(C)C[C@H](OC)[C@H](C)CN(C(=O)c1ccccn1)[C@@H](C)CO2	7	65*	5	3
CCCN(C)C[C@@H]1OCCCC[C@@H](C)Oc2ccc(NS(=O)(=O)c3cccs3)cc2C(=O)N([C@H](C)CO)C[C@@H]1C	-12	-5	-5	-3
COCC(=O)Nc1ccc2c(c1)C(=O)N(C)C[C@@H](OC)[C@@H](C)CN(C(=O)c1ccccn1)[C@H](C)CO2	1	23*	5	3
COCC(=O)Nc1ccc2c(c1)C(=O)N(C)C[C@@H](OC)[C@H](C)CN(C(=O)c1ccccn1)[C@H](C)CO2	4	-5	5	0
Cc1noc(C)c1NC(=O)Nc1ccc2c(c1)C(=O)N(C)[C@H]1CC[C@H](CC(=O)Nc3ccc4c(c3)CCCC4)O[C@@H]1CO2	-6	3	4	5
C[C@@H]1CN([C@@H](C)CO)C(=O)Cc2cc(N(C)C)ccc2O[C@@H]1CN(C)Cc1ccc(C(F)(F)F)cc1	2	27*	nt	?
CC(=O)N1[C@@H]2Cn3c(ccc(-c4ccc(F)cc4)c3=O)[C@H]1[C@@H](C(=O)N(C)C)[C@@H]2CO	3	27*	-29	-2
C[C@H]1CN([C@@H](C)CO)S(=O)(=O)c2ccc(C3=CCCC3)cc2O[C@@H]1CN(C)Cc1ccncc1	0	-3	2	0
COCC(=O)N1CC(=O)N2[C@@H](CO)[C@@H](c3ccc(Br)cc3)[C@@H]2C1	4	29*	-4	-4
C[C@@H]1CN([C@H](C)CO)S(=O)(=O)c2ccc(C#CC3(O)CCCC3)cc2O[C@@H]1CN(C)C(=O)Nc1ccccc1	-1	0	6	-11
CCC(=O)N1CC(=O)N2[C@H](C1)[C@@H](c1ccc(C#CC3CCCC3)cc1)[C@@H]2CO	-1	5	0	0
C[C@@H]1CN([C@@H](C)CO)C(=O)c2cc(-c3cccnc3)cnc2O[C@H]1CN(C)C(=O)c1ccccc1F	-28	-11	0	0

Screens as filed in PubChem BioAssay.
